# Screens as filed in PubChem BioAssay.
# The entries come from a sample that favours hits as a whole.
# FLuc stim CS: FLuc activators, initial screening, artefact control for FLuc-dependent activation tests, biochemical, ATPlite luminescence; ATPlite luciferase biochemical, 10 min; 0 = ATP-free wells, 1 = DMSO control; activation factor at 10 µM; 200,000 tested, under 10 active; AID 1027, 2008;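 active = luciferase activation factor, scaled between plate controls, of at least 2 with compound at 10 µM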
#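 assay system = Luciferase/luciferin detection reagent, cell-free biochemical luciferase assay | also added = ATP substrate | times = 10 min post-reagent at room temperature | measured by = luminescence from luciferase reaction | measure = luciferase activation, seen as luminescence increase over controls | benchmarks = low control with PBS replacing ATP, high control enzyme plus ATP without compound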
# ABCG2 block: ABCG2 efflux pump inhibitors, primary screen, multiplex with ABCB1, IgMXP3 cells, flow cytometry. Broad substrate specificity ATP-binding cassette transporter ABCG2 (Homo sapiens), Q9UNQ0. JC-1 efflux. inhibition, % at 6.6 µM. 190,000 tested, 0.1% active. AID 1325, 2008;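 active = inhibition above 80%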;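 note: 0% = DMSO and 100% = nicardipine control wells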
#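 test system = two drug-resistant human cell lines, ABCG2 and ABCB1 | amount = 3 million cells/mL final, two lines in 1:1 ratio | reagent = JC-1 transporter substrate | doses = one concentration, 6.6 µM final | incubation = 10 min at 25 °C | signal = flow cytometric JC-1 green MFI at 530 nm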
# Diaph act CS: compounds boosting diaphorase resazurin reduction – biochemical, uHTS, resorufin fluorescence, counter-screen for diaphorase-coupled primary assays, primary screen. Diaphorase/resazurin coupled assay, 16 min; active compounds read high; 1 = vehicle wells, 0 = NADH-free wells. activation factor at 20 µM. 190,000 tested, 0.005% active. AID 1229, 2008;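 active = diaphorase activity raised at least twofold by the compound at 20 µM; inactive = activation factor below 2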
#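 Test system: Clostridium kluyveri diaphorase, purified enzyme; input: enzyme 0.07 U/mL final; buffer or medium: 50 mM HEPES pH 7.4 with 4.542 mM MgCl2, 0.005% Tween 20; also added: 0.114 mM NADH and 0.1 mM resazurin, final amounts; schedule: 16 min enzyme reaction, ambient temperature; technique: fluorescence of resorufin, 544 nm excitation, 590 nm emission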
# FLuc inh counter: firefly luciferase enzyme inhibitors, primary screen, artefact control for luciferase-based inhibitor screens, biochemical, luminescence, ATPLite. Luciferin 4-monooxygenase (Photinus pyralis), P08659. 200,000 tested, 1.5% active. inhibition, % at 10 µM. AID 1006, 2008. 10 min;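 active = inhibition above about 50% when tested at 10 µM, limit read from the data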
# ABCB6 inh 2: ABCB6 transporter inhibitors, primary screen, K562-ABCB6 cells, flow cytometry, MLPCN library. ATP-binding cassette sub-family B member 6 (Homo sapiens), Q9NP58. AID 602162, 2011. 360,000 tested, 0.19% active. K562-ABCB6 porphyrin accumulation, 1 h; active compounds read low. fluorescence ratio to DMSO, % at 10 µM;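 active = fluorescence ratio to DMSO below 75%, the collection mean minus 3 SD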;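 note: signal is porphyrin accumulated inside mitochondria; 100% equals median channel fluorescence of DMSO control wells; lower ratio means ABCB6 inhibition with less porphyrin fluorescence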
# ABCB1 inh: ABCB1 efflux pump inhibitors, primary screen, cell-based, multiplex, flow cytometry, ABCG2 counter-screen | CCRF-Adr cells, JC-1 efflux | ATP-dependent translocase ABCB1 (Homo sapiens), P08183 | AID 1326, 2008 | inhibition, % at 6.6 µM | 190,000 tested, 0.067% active; in the data active = inhibition above about 40%;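 note: 0% = vehicle and 100% = reference inhibitor; higher value means more JC-1 retained so stronger ABCB1 efflux block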
# Target sequence (P08183 whole entry, looked up): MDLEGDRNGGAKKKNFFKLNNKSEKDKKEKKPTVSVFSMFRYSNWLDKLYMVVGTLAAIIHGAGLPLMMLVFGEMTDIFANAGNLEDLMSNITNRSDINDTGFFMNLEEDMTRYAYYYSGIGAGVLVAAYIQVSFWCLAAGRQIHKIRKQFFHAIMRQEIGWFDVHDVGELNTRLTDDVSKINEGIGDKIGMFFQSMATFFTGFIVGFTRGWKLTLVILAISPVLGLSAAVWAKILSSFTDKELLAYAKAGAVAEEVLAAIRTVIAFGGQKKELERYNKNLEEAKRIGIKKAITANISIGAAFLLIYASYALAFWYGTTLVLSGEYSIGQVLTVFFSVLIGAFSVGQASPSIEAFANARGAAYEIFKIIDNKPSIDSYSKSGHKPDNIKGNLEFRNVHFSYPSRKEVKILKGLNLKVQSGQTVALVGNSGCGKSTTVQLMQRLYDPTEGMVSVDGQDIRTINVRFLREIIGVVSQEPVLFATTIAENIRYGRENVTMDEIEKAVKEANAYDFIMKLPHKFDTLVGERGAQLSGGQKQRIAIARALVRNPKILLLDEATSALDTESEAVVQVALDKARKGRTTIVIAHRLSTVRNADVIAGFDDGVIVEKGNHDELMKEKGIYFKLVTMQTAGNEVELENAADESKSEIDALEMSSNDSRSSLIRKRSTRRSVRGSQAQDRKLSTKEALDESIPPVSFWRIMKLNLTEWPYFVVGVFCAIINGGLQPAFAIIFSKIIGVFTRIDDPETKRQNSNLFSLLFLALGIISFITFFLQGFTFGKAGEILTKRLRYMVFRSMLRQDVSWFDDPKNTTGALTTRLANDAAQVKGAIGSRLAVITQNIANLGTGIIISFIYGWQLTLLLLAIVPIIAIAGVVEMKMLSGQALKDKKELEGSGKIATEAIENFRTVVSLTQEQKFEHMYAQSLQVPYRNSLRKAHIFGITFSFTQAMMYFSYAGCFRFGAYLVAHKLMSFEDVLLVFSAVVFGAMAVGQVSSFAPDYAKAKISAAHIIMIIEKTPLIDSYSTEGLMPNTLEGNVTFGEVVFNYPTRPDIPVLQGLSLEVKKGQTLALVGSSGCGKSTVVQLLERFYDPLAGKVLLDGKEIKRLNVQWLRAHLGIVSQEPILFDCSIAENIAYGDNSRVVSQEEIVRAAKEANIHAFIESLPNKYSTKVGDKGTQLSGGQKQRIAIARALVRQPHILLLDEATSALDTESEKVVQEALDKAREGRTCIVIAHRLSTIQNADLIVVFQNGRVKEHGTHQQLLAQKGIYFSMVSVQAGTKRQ
# * marks the source's active call; other numbers are inactive results; x = no result shown.
SMILES,FLuc stim CS,ABCG2 block,Diaph act CS,FLuc inh counter,ABCB6 inh 2,ABCB1 inh
CNc1ccccc(-c2ccc3cc4c(cc3n2)OCO4)c1=O,0.5,5,0.7,53*,97,11
Cc1ccc(S(=O)(=O)c2ccc([N+](=O)[O-])o2)cc1,x,x,x,x,50*,x
CC(Cc1cccs1)NC(=S)Nc1ccc(Cl)cc1 (centres undefined),1,2,0.8,-3,101,0
Cc1ccnc(Nc2nc3ccccc3o2)n1,0.3,5,0.7,69*,97,0
CN(C)c1ccc(N=Nc2ccccc2C(=O)OCC(=O)N(C)c2ccccc2)cc1,0.3,23,0.8,65*,103,2
Cc1ccc(Nc2nc(CSc3nnc(-c4ccccc4C)n3C)cs2)cc1,0.4,13,0.9,64*,99,3
Cc1ccccc1NC(=O)Cc1nc(COC(=O)Cc2c(F)cccc2Cl)cs1,x,x,x,x,93,x
COc1ccc(/C=N/NC(=O)c2ccccc2)cc1CN1CCN(c2ccc(F)cc2)CC1,1,2,0.9,-2,96,6
COc1ccc([C@H]2CC(=O)C=C(c3ccc4cc[nH]c4c3)C2)cc1,x,x,x,x,103,x
O=C(Nc1ccc(Br)cc1)/C(=C/c1cccc([N+](=O)[O-])c1)NC(=O)C1CCCCC1,1.1,-1,0.9,-7,101,-1
O=C(Nc1ccc2nc3ccccc3nc2c1)c1ccccc1,0.3,-11,0.8,66*,100,-1
Cn1c(=O)c(=O)n(C)c2cc(S(=O)(=O)CCC(=O)Nc3c(F)c(F)c(F)c(F)c3F)ccc21,x,x,x,x,95,x
COC(=O)/C=C/c1cccc([C@H]2[C@@H]3C=CC[C@@H](C)[C@@H]3C(=O)N2Cc2ccccc2)c1,x,x,x,x,98,x
COc1ccccc1-c1c(C)nn2c(-c3ccccc3)cc(C)nc12,x,x,x,x,96,x
Cc1cc(C(=O)NNC(=O)c2ccc(Cl)cc2Cl)c(C)o1,x,x,x,x,102,x
CSc1ccc(NC(=O)Nc2cc(C)ccn2)cc1,x,x,x,x,94,x
Cc1cc(/C=N\NC(=O)COc2cccc3cccnc23)c(C)n1-c1ccccc1,0.3,15,0.9,71*,100,2
O=C(COc1ccc(Br)cc1)NCc1cn2ccccc2n1,x,x,x,x,93,x
CCC(=O)N1CCc2cc(S(=O)(=O)N(CC)c3cccc(C)c3)ccc21,1,x,0.9,-4,92,x
O=C(Nc1nc2c(s1)CCCC2)c1cccs1,0.2,44,0.9,80*,96,-2
CC(NC(=O)CN(C)Cc1cccs1)c1ccccc1 (centres undefined),1,2,1,-3,97,1
Cc1cccc(NC(=O)c2cnc3sccn3c2=O)c1,0.4,9,1,60*,98,1
CCOC1=C2[C@@H](CN(S(=O)(=O)c3ccc(C)cc3)[C@H]2c2ccccc2Cl)[C@H]2C(=O)N(C)C(=O)[C@H]2C1,x,x,x,x,104,x
CCOc1nc(C)cc(C)c1S(=O)(=O)c1cccc(Cl)c1,x,x,x,x,99,x
COc1ncccc1-c1nnn(-c2ccc(F)cc2)n1,0.5,1,0.9,51*,96,0
SMILES,FLuc stim CS,ABCG2 block,Diaph act CS,FLuc inh counter,ABCB6 inh 2,ABCB1 inh
Cc1ccc(O)c(/C=N/NC(=O)c2[nH]ncc2Br)c1,0.3,2,1,74*,99,0
N#C/C(=C\c1cccs1)C(=O)Nc1nccs1,0.3,1,0.9,75*,99,0
Cc1nn(-c2ccccc2)c(Cl)c1/C=N/NC(=O)c1cccnc1,0.7,5,1,27,100,-1
c1ccc2c(c1)CCN(c1nc3cc4c(cc3s1)OCCO4)C2,0.1,0,1,89*,99,0
COCCCN=C1NN=C(c2cc(C)n(-c3ccccc3F)c2C)CS1,0.2,1,1.1,84*,102,3
CSc1n[nH]c(NCc2ccc(C)cc2)n1,0.4,-1,1,60*,98,0
O=C(COc1ccccc1)Nc1ccc(-c2nnc(-c3ccco3)o2)cc1,1,-1,0.8,-1,96,-1
CCN(c1ccccc1)S(=O)(=O)c1cccc(C(=O)NCC(c2ccco2)N2CCCCC2)c1 (centres undefined),x,x,x,x,90,x
O=C(NCc1ccccn1)c1ccc(-c2ccccc2)cc1,0.9,0,0.9,14,89,0
Cn1c(C(=O)Nc2ccc3c(c2)OCCO3)cc2sccc21,0.2,2,0.9,81*,103,0
COc1ccc(C(=O)COC(=O)c2ccco2)cc1,0.3,5,0.8,72*,86,1
Cn1nc(C(F)(F)F)c(C(=O)Nc2ccc(F)cc2F)c1Oc1cccc(Cl)c1,1,15,0.9,-4,97,1
O=C(CSc1nnc(NC(=O)c2ccc3c(c2)OCO3)s1)NCc1ccco1,0.1,0,1,91*,101,0
ClCCn1cnc2c(SCc3ccccc3)ncnc21,x,x,x,x,102,x
CCN1C(=O)C2(Nc3ccccc3-c3nc4ccccc4n32)c2cc(OC)ccc21 (centres undefined),1.1,16,0.5,-10,98,53*
CCOC(=O)C1CCN(S(=O)(=O)c2ccc(C)cc2)CC1,1,18,0.9,-4,109,0
O=C(/C=C/c1cccc(F)c1)c1ccc(N2CCOCC2)cc1,x,x,x,x,99,x
COc1cccc(-c2nnc(N)o2)c1,x,x,x,x,95,x
Cc1ccc(Nc2nc(CSc3nnc(-c4cccnc4)n3-c3ccccc3C)cs2)cc1,1,0,1,1,101,3
Cc1csc(NC(=O)c2cc3c(s2)CCCC3)n1,0.1,31,0.9,94*,93,1
O=C(Nc1ccccc1Cl)c1ccc(Cl)cc1Cl,0.9,18,0.8,7,106,1
Cc1cc(C(=O)CSc2nnc3ccccn23)c(C)n1-c1ccccc1,0.3,-1,0.9,75*,103,1
CCCCC(CC)CN1CN(CC(CC)CCCC)CC(C)(N)C1 (centres undefined),x,x,x,x,99,x
Cc1ccc(/C(N)=N/OC(=O)c2ccco2)cc1,0.4,1,0.9,60*,100,0
COc1ccc(/C(N)=N/OC(=O)c2cccs2)cc1OC,0.8,4,x,24,95,0
CC(C)Oc1ccc(C(=O)NC2=NCCS2)cc1,0.3,2,1.1,75*,94,-1
CN(C)c1ccc(/C=C(\C#N)c2ccccn2)cc1,0,-4,0.8,97*,95,0
